Each structure is given as a SMILES string. In brackets after ≈: the same amount, converted by molar mass.

In general, logP refers to a log measure of how a compound divides between an organic and an aqueous phase.

Data set [1] relates to A2780. Briefly: Cytotoxicity against human A2780 cells. The format is functional, cell-based.
Data set [2] in a line: Induction of tubulin polymerization by DAPI fluorescence method. The settings on record: read-out: I50. Summed up: (§1)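 Microplate assay in PMEG buffer (100 mM PIPES, 1 mM MgSO₄, 2 mM EGTA, 0.1 mM GTP, pH 6.9) containing ligand; DAPI final 10 µM, tubulin final 5 µM. Fluorescence followed at 37 °C, excitation 360/40 nm, emission 460/40 nm. Change in fluorescence normalized to the curve of 10 µM paclitaxel standard. Samples in duplicate, triplicate or quadruplicate; concentrations over 2 orders of magnitude tested.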

The nature of data set [3]: Octanol-water partition coefficient, log P in 0.1 N aqueous HCl. The format is physicochemical. Summed up: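 Compound partitioned between 1-octanol and 0.1 N aqueous HCl with vigorous shaking for 1 h.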
Data set [4] in a line: Induction of tubulin polymerization at 10 uM by DAPI fluorescence method relative to control. Summed up:
as §1

The nature of data set [5]: Induction of tubulin polymerization at 1 uM by DAPI fluorescence method relative to control. Summed up: as §1
The nature of data set [6]: Induction of tubulin polymerization at 0.1 uM by DAPI fluorescence method relative to control. Summed up:
as §1

In data set [1], `CC(=O)O[C@@]12CO[C@@H]1C[C@H](OC(=O)CN1CCNCC1)[C@@]1(C)C(=O)[C@H](O)C3=C(C)[C@@H](OC(=O)[C@H](O)[C@@H](NC(=O)c4ccccc4)c4ccccc4)C[C@@](O)([C@@H](OC(=O)c4ccccc4)[C@H]21)C3(C)C` displayed an IC50 of 0.86 µg/mL (≈ 0.917 µM).
`CC(=O)O[C@@]12CO[C@@H]1C[C@H](OC(=O)CN1CCN(Cc3ccc4c(c3)OCO4)CC1)[C@@]1(C)C(=O)[C@H](O)C3=C(C)[C@@H](OC(=O)[C@H](O)[C@@H](NC(=O)c4ccccc4)c4ccccc4)C[C@@](O)([C@@H](OC(=O)c4ccccc4)[C@H]21)C3(C)C`: the IC50 in data set [2] was 7800 nM; in data set [1], 0.02 µg/mL (≈ 0.0187 µM).
For `CC(=O)O[C@@]12CO[C@@H]1C[C@H](OC(=O)CN1CCN(C)CC1)[C@@]1(C)C(=O)[C@H](O)C3=C(C)[C@@H](OC(=O)[C@H](O)[C@@H](NC(=O)c4ccccc4)c4ccccc4)C[C@@](O)([C@@H](OC(=O)c4ccccc4)[C@H]21)C3(C)C` the same measures were 590 nM and 0.67 µg/mL (≈ 0.704 µM).
As for `CC(=O)O[C@@]12CO[C@@H]1C[C@H](OC(=O)CN1CCOCC1)[C@@]1(C)C(=O)[C@H](O)C3=C(C)[C@@H](OC(=O)[C@H](O)[C@@H](NC(=O)c4ccccc4)c4ccccc4)C[C@@](O)([C@@H](OC(=O)c4ccccc4)[C@H]21)C3(C)C`, the IC50 in data set [2] came out at 1300 nM; in data set [1], 0.2 µg/mL (≈ 0.213 µM).
Take `CC(=O)O[C@@]12CO[C@@H]1C[C@H](OC(=O)CN1CCN(c3ccccn3)CC1)[C@@]1(C)C(=O)[C@H](O)C3=C(C)[C@@H](OC(=O)[C@H](O)[C@@H](NC(=O)c4ccccc4)c4ccccc4)C[C@@](O)([C@@H](OC(=O)c4ccccc4)[C@H]21)C3(C)C`: the IC50 came to 1650 nM in data set [2] and 0.014 µg/mL (≈ 0.0138 µM) in data set [1]. The logP in data set [3] turned out to be 0.155.
On to `CCCCC(=O)O[C@H]1C[C@H]2OC[C@@]2(OC(C)=O)[C@H]2[C@H](OC(=O)c3ccccc3)[C@]3(O)C[C@H](OC(=O)[C@H](O)[C@@H](NC(=O)c4ccccc4)c4ccccc4)C(C)=C([C@@H](OC(=O)CC)C(=O)[C@]12C)C3(C)C`, for which the Activity in data set [4] is 102%; in data set [5] it was 51%; in data set [6], 10%.
As to `CC(=O)O[C@@]12CO[C@@H]1C[C@H](O)[C@@]1(C)C(=O)[C@H](OC(=O)OCc3ccccc3)C3=C(C)[C@@H](OC(=O)[C@H](O)[C@@H](NC(=O)c4ccccc4)c4ccccc4)C[C@@](O)([C@@H](OC(=O)c4ccccc4)[C@H]21)C3(C)C`, the values for the Activity in data set [4], in data set [5] and in data set [6] were 115%, 83% and 34%, respectively.
For `COc1cccc(C(=O)O[C@H]2C[C@H]3OC[C@@]3(OC(C)=O)[C@H]3[C@H](OC(=O)c4ccccc4)[C@]4(O)C[C@H](OC(=O)[C@H](O)[C@@H](NC(=O)c5ccccc5)c5ccccc5)C(C)=C([C@@H](OC(=O)c5ccccc5)C(=O)[C@]23C)C4(C)C)c1`, in that order: 78%, 52% and 22%.
As to `CC(=O)O[C@@]12CO[C@@H]1C[C@H](OC(=O)CN1Cc3ccccc3C1)[C@@]1(C)C(=O)[C@H](O)C3=C(C)[C@@H](OC(=O)[C@H](O)[C@@H](NC(=O)c4ccccc4)c4ccccc4)C[C@@](O)([C@@H](OC(=O)c4ccccc4)[C@H]21)C3(C)C`, the IC50 in data set [2] came to 2040 nM.
`CC(=O)O[C@@]12CO[C@@H]1C[C@H](OC(=O)C=C(C)C)[C@@]1(C)C(=O)[C@H](OC(=O)OCc3ccccc3)C3=C(C)[C@@H](OC(=O)[C@H](O)[C@@H](NC(=O)c4ccccc4)c4ccccc4)C[C@@](O)([C@@H](OC(=O)c4ccccc4)[C@H]21)C3(C)C`: the Activity in data set [4] was 43%; in data set [5], 39%; in data set [6], 10%.
For `CCC(=O)O[C@H]1C(=O)[C@]2(C)[C@@H](OC(=O)CC)C[C@H]3OC[C@@]3(OC(C)=O)[C@H]2[C@H](OC(=O)c2ccccc2)[C@]2(O)C[C@H](OC(=O)[C@H](O)[C@@H](NC(=O)c3ccccc3)c3ccccc3)C(C)=C1C2(C)C`, the Activity in data set [4] came to 111%; in data set [5] it was 37%; in data set [6], 5%.
For the compound `CCC(=O)O[C@H]1C[C@H]2OC[C@@]2(OC(C)=O)[C@H]2[C@H](OC(=O)c3ccccc3)[C@]3(O)C[C@H](OC(=O)[C@H](O)[C@@H](NC(=O)c4ccccc4)c4ccccc4)C(C)=C([C@@H](OC(=O)OCc4ccccc4)C(=O)[C@]12C)C3(C)C`, the Activity turned out to be 24% in data set [4], 3% in data set [5] and 0% in data set [6].
For `C/C=C/C(=O)O[C@H]1C(=O)[C@]2(C)[C@@H](OC(=O)c3ccccc3)C[C@H]3OC[C@@]3(OC(C)=O)[C@H]2[C@H](OC(=O)c2ccccc2)[C@]2(O)C[C@H](OC(=O)[C@H](O)[C@@H](NC(=O)c3ccccc3)c3ccccc3)C(C)=C1C2(C)C`, the Activity in data set [4] worked out at 81%; in data set [5], 66%; in data set [6], 33%.
Consider `CC(=O)O[C@@]12CO[C@@H]1C[C@H](OC(=O)CCl)[C@@]1(C)C(=O)[C@H](OC(=O)OCc3ccccc3)C3=C(C)[C@@H](OC(=O)[C@H](O)[C@@H](NC(=O)c4ccccc4)c4ccccc4)C[C@@](O)([C@@H](OC(=O)c4ccccc4)[C@H]21)C3(C)C`, for which the Activity was determined as 48% in data set [4], 20% in data set [5] and 0% in data set [6].
Take `CC(=O)O[C@@]12CO[C@@H]1C[C@H](OC(=O)c1ccccc1)[C@@]1(C)C(=O)[C@H](OC(=O)OCc3ccccc3)C3=C(C)[C@@H](OC(=O)[C@H](O)[C@@H](NC(=O)c4ccccc4)c4ccccc4)C[C@@](O)([C@@H](OC(=O)c4ccccc4)[C@H]21)C3(C)C`: the Activity is 33% in data set [4], 32% in data set [5] and 10% in data set [6].
In the case of `CCCC(=O)O[C@H]1C[C@H]2OC[C@@]2(OC(C)=O)[C@H]2[C@H](OC(=O)c3ccccc3)[C@]3(O)C[C@H](OC(=O)[C@H](O)[C@@H](NC(=O)c4ccccc4)c4ccccc4)C(C)=C([C@@H](OC(=O)CC)C(=O)[C@]12C)C3(C)C`, the results for the Activity in data set [4], in data set [5] and in data set [6] were 123%, 52% and 4%, respectively.
Consider `CC(=O)O[C@H]1C(=O)[C@@]2(C)[C@H]([C@H](OC(=O)c3ccccc3)[C@]3(O)C[C@H](OC(=O)[C@H](O)[C@@H](NC(=O)c4ccccc4)c4ccccc4)C(C)=C1C3(C)C)[C@]1(OC(C)=O)CO[C@@H]1C[C@@H]2O` [PACLITAXEL], for which the Activity in data set [4] was found to be 100%; in data set [5], 66%; in data set [6], 2.3%. Besides, the IC50 in data set [2] came out at 550 nM; in data set [1] it was 0.136 µg/mL (≈ 0.159 µM). In data set [3], this compound returned a logP of 0.017.
For `CC(=O)O[C@@]12CO[C@@H]1C[C@H](OC(=O)CN1CCN(c3ccc(C(C)=O)cc3)CC1)[C@@]1(C)C(=O)[C@H](O)C3=C(C)[C@@H](OC(=O)[C@H](O)[C@@H](NC(=O)c4ccccc4)c4ccccc4)C[C@@](O)([C@@H](OC(=O)c4ccccc4)[C@H]21)C3(C)C`, the IC50 in data set [2] was determined as 4340 nM; in data set [1], 0.9 µg/mL (≈ 0.852 µM).
For `CC(=O)O[C@@]12CO[C@@H]1C[C@H](OC(=O)CN1CCC(N3CCCC3)CC1)[C@@]1(C)C(=O)[C@H](O)C3=C(C)[C@@H](OC(=O)[C@H](O)[C@@H](NC(=O)c4ccccc4)c4ccccc4)C[C@@](O)([C@@H](OC(=O)c4ccccc4)[C@H]21)C3(C)C` the same measures were 850 nM and 0.96 µg/mL (≈ 0.954 µM).
With `C/C=C/C(=O)O[C@H]1C(=O)[C@@]2(C)[C@H]([C@H](OC(=O)c3ccccc3)[C@]3(O)C[C@H](OC(=O)[C@H](O)[C@@H](NC(=O)c4ccccc4)c4ccccc4)C(C)=C1C3(C)C)[C@]1(OC(C)=O)CO[C@@H]1C[C@@H]2O`, the Activity in data set [4] amounted to 117%; in data set [5], 80%; in data set [6], 26%.
With `CCC(=O)O[C@H]1C(=O)[C@]2(C)[C@@H](OC(=O)c3ccccc3)C[C@H]3OC[C@@]3(OC(C)=O)[C@H]2[C@H](OC(=O)c2ccccc2)[C@]2(O)C[C@H](OC(=O)[C@H](O)[C@@H](NC(=O)c3ccccc3)c3ccccc3)C(C)=C1C2(C)C`, the Activity in data set [4] is 97%; in data set [5], 33%; in data set [6] it was 0%.
For `CCC(=O)O[C@H]1C(=O)[C@]2(C)[C@@H](OC(C)=O)C[C@H]3OC[C@@]3(OC(C)=O)[C@H]2[C@H](OC(=O)c2ccccc2)[C@]2(O)C[C@H](OC(=O)[C@H](O)[C@@H](NC(=O)c3ccccc3)c3ccccc3)C(C)=C1C2(C)C` the same measures were 111%, 44% and 5%.
In the case of `CC(=O)O[C@@]12CO[C@@H]1C[C@H](OC(=O)CN1CCCCC1)[C@@]1(C)C(=O)[C@H](O)C3=C(C)[C@@H](OC(=O)[C@H](O)[C@@H](NC(=O)c4ccccc4)c4ccccc4)C[C@@](O)([C@@H](OC(=O)c4ccccc4)[C@H]21)C3(C)C`, the IC50 came out at 1020 nM in data set [2] and 0.18 µg/mL (≈ 0.192 µM) in data set [1].
